Reference: ChEMBL document CHEMBL5678806, “NMS-P937, an orally available, specific small-molecule polo-like kinase 1 inhibitor with antitumor activity in solid and hematologic malignancies” (Mol Cancer Ther, 2012)
The source made the active and inactive calls. No cut-off for these calls is given here.

What was measured:
[1] = target: Testis-specific serine/threonine-protein kinase 1 (Homo sapiens) (UniProt Q9BXA7); assay: Inhibition of 6His-tagged recombinant human full length TSSK1 expressed in baculovirus infected Sf21 cells assessed as residual activity at 0.1 uM relative to control
Sequence of Testis-specific serine/threonine-protein kinase 1 (Homo sapiens) (Q9BXA7 whole entry): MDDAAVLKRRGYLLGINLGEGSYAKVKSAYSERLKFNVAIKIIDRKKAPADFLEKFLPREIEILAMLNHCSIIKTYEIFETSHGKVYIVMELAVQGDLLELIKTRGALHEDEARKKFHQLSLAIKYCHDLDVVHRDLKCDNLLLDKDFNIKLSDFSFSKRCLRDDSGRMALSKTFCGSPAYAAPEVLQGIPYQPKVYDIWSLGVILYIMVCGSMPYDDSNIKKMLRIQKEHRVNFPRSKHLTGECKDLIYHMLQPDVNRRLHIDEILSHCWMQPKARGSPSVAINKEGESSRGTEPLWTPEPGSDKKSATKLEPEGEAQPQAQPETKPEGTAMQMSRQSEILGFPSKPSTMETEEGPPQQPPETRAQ

[2] = Cmax in Sprague-Dawley rat at 10 mg/kg, po by LC-MS analysis; assay type: ADME, organism-based; conditions: in vivo
[3] = target: Ribosomal protein S6 kinase beta-1 (Homo sapiens) (UniProt P23443); assay: Inhibition of N-terminal His6-tagged recombinant p70S6K (1 to 421 residues) (unknown origin) expressed in baculovirus infected Sf21 cells assessed as residual activity at 1 uM relative to control
Sequence of Ribosomal protein S6 kinase beta-1 (Homo sapiens) (P23443 whole entry, looked up, the tested form may be a part): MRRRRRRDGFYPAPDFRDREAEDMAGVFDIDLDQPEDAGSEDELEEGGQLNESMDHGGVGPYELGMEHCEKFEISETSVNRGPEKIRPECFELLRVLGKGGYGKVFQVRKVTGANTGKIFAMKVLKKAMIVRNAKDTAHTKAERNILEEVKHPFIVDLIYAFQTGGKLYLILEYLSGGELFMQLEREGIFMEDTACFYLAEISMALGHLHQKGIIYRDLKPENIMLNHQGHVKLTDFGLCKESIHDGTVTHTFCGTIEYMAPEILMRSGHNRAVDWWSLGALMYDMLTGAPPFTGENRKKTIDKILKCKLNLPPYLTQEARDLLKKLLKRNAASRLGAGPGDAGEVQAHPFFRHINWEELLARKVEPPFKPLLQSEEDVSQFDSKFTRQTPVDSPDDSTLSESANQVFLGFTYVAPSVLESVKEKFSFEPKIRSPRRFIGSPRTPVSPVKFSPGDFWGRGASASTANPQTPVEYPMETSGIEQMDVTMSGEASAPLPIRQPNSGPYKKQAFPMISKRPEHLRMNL

[4] = target: Ribosomal protein S6 kinase alpha-1 (Rattus norvegicus) (UniProt Q63531); assay: Inhibition of N-terminal His6 and HA (YPYDV PDYA) tagged recombinant full-length (1 to end residues) rat Rsk1 expressed in baculovirus infected Sf21 cells assessed as residual activity at 0.1 uM relative to control
Sequence of Ribosomal protein S6 kinase alpha-1 (Rattus norvegicus) (Q63531 whole entry): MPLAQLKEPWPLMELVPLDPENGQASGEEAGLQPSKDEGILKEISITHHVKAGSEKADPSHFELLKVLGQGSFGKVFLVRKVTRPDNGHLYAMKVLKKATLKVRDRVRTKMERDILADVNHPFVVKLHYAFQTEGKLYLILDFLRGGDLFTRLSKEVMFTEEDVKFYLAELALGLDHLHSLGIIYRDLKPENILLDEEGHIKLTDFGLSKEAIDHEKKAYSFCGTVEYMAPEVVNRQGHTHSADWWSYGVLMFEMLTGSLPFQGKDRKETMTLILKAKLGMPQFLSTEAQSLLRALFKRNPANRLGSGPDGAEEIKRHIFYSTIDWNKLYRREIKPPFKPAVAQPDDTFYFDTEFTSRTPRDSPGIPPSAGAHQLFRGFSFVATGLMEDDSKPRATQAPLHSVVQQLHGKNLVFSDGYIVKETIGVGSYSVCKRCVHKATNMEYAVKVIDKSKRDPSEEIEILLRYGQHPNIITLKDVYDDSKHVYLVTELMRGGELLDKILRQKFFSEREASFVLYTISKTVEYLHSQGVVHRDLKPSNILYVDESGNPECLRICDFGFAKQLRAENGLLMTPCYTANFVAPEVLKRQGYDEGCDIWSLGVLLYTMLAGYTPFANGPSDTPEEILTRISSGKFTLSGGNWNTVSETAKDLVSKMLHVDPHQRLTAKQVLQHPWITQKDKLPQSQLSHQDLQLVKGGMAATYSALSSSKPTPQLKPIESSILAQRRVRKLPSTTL

[5] = system: Calu-3; assay: Antiproliferative activity against human Calu-3 cells assessed as inhibition of cell growth incubated for 72 hrs by cell-titer glo assay; assay type: functional, cell-based; conditions: Calu-3, 72 h
Method in brief: (§1)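 Cells seeded 10,000–30,000/cm² (adherent) or 100,000/mL (suspension) in medium with 10% fetal calf serum; after 24 h treated in duplicate with serial dilutions for 72 h. Viable cells read by CellTiter-Glo luminescence; IC50 from sigmoidal fit; at least two independent experiments.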

[6] = system: Toledo; assay: Antiproliferative activity against human Toledo cells assessed as inhibition of cell growth incubated for 72 hrs by cell-titer glo assay; assay type: functional, cell-based
[7] = system: BT-20; assay: Antiproliferative activity against human BT-20 cells assessed as inhibition of cell growth incubated for 72 hrs by cell-titer glo assay; assay type: functional, cell-based; conditions: BT-20, 72 h; method in brief: as §1
[8] = system: SU-DHL-6; assay: Antiproliferative activity against human SU-DHL-6 cells assessed as inhibition of cell growth incubated for 72 hrs by cell-titer glo assay; assay type: functional, cell-based; conditions: SU-DHL-6, 72 h
[9] = system: LCLC-97TM1; assay: Antiproliferative activity against human LCLC-97TM1 cells assessed as inhibition of cell growth incubated for 72 hrs by cell-titer glo assay; assay type: functional, cell-based; conditions: LCLC-97TM1, 72 h
Method in brief: (§2)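 Cells seeded at 10,000–30,000/cm² (adherent) or 100,000/mL (nonadherent) in medium with 10% fetal calf serum; after 24 h, treated in duplicate with serial dilutions for 72 h. Viable cell number read by CellTiter-Glo luminescence; IC50 from sigmoidal fit; at least two independent experiments.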

[10] = target: Tyrosine-protein kinase SYK (Homo sapiens, UniProt P43405); assay: Inhibition of SYK (unknown origin) in presence of [gamma-33P]ATP
[11] = Cmax in male cynomolgus monkey at 5 mg/kg, iv by LC-MS analysis; assay type: ADME, organism-based, Macaca fascicularis; conditions: in vivo
[12] = Antiproliferative activity against human SUPM2 cells assessed as inhibition of cell growth incubated for 72 hrs by cell-titer glo assay; assay type: functional, cell-based; conditions: SUP-M2, 72 h
[13] = system: A2780; assay: Induction of cell cycle arrest in human A2780 cells assessed as accumulation of cells at G2/M phase by measuring 4N DNA content incubated for 24 hrs by flow cytometry analysis; conditions: dose 20-200 nmol/L
[14] = target: High affinity nerve growth factor receptor (Homo sapiens, UniProt P04629); assay: Inhibition of TRKA (unknown origin) in presence of [gamma-33P]ATP
Sequence of High affinity nerve growth factor receptor (P04629 whole entry): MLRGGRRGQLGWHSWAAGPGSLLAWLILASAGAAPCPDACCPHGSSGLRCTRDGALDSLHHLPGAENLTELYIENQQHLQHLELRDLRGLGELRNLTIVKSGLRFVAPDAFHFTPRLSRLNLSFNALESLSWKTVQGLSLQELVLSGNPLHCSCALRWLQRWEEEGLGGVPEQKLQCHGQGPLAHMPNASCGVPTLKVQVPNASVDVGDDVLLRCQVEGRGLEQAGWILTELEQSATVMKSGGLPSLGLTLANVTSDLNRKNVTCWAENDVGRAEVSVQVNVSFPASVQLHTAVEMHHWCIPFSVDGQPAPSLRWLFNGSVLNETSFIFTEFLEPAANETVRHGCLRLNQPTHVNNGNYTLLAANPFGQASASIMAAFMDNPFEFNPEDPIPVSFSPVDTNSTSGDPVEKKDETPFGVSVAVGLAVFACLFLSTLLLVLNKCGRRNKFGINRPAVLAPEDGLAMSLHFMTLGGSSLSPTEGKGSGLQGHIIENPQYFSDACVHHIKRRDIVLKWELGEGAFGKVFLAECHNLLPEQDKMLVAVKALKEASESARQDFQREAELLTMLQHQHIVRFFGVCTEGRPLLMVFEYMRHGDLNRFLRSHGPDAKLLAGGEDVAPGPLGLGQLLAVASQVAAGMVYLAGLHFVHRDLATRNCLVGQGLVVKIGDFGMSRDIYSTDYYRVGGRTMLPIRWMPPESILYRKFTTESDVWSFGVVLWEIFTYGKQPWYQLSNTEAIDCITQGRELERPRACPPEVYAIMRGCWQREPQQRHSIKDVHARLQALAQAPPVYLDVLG

[15] = target: RAC-alpha serine/threonine-protein kinase (Homo sapiens, UniProt P31749); assay: Inhibition of N-terminal His6 tagged recombinant full-length human PKBalpha expressed in baculovirus infected Sf21 cells assessed as residual activity at 1 uM relative to control
[16] = target: Cytoplasmic tyrosine-protein kinase BMX (Homo sapiens) (UniProt P51813); assay: Inhibition of recombinant human Bmx assessed as residual activity at 1 uM relative to control
Sequence of Cytoplasmic tyrosine-protein kinase BMX (Homo sapiens) (P51813 whole entry): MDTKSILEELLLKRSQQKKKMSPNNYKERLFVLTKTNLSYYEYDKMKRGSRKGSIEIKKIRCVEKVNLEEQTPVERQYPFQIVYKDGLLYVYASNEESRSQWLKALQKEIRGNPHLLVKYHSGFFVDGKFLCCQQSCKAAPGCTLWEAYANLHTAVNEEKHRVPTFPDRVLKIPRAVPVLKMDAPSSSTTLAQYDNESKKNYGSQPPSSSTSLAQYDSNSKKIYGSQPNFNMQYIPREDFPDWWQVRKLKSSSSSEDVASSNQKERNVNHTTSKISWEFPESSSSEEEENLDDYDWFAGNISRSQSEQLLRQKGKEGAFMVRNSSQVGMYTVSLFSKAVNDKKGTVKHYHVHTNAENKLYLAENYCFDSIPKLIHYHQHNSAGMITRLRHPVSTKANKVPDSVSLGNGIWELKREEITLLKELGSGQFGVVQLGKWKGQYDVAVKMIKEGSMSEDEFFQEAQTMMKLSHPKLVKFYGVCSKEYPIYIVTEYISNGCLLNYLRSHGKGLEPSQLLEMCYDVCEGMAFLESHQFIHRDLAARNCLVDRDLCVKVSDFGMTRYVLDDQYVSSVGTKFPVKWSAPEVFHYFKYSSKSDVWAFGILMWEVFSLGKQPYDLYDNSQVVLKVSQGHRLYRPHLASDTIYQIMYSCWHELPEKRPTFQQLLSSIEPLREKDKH

[17] = system: BXPC-3; assay: Antiproliferative activity against human BXPC-3 cells assessed as inhibition of cell growth incubated for 72 hrs by cell-titer glo assay; assay type: functional, cell-based; conditions: BXPC-3, 72 h; method in brief: as §1
[18] = target: Casein kinase I isoform delta (Homo sapiens) (UniProt P48730); assay: Inhibition of N-terminal GST-tagged recombinant human CK1delta (1 to 294 residues) expressed in E. coli assessed as residual activity at 1 uM relative to control
[19] = system: U2OS; assay: Effect on cell morphology in human U2OS cells expressing GFP/alpha-tubulin fusion protein assessed as aberrant number of spindle poles at 1 uM incubated for 24 hrs by laser scanning confocal microscopy analysis; assay type: functional, cell-based
[20] = Toxicity in nu/nu mouse xenografted with human HCT-116 cells assessed as body weight loss at 60 mg/kg, po administered for 8 days; assay type: organism-based; conditions: in vivo, 192 h, time 8 day
[21] = system: 1A9/ptx-22; assay: Antiproliferative activity against human 1A9/ptx-22 cells assessed as inhibition of cell growth incubated for 72 hrs by cell-titer glo assay; assay type: functional, cell-based; conditions: 1A9/ptx-22, 72 h; method in brief: as §1
[22] = Clearance in Beagle dog at 5 mg/kg, iv by LC-MS analysis; assay type: ADME, organism-based, Canis lupus familiaris; conditions: in vivo
[23] = target: Aurora kinase A (Homo sapiens) (UniProt O14965); assay: Inhibition of N-terminal 6His-tagged recombinant full-length human Aurora-A expressed in Sf21 cells assessed as residual activity at 1 uM relative to control
Sequence of Aurora kinase A (Homo sapiens) (O14965 whole entry): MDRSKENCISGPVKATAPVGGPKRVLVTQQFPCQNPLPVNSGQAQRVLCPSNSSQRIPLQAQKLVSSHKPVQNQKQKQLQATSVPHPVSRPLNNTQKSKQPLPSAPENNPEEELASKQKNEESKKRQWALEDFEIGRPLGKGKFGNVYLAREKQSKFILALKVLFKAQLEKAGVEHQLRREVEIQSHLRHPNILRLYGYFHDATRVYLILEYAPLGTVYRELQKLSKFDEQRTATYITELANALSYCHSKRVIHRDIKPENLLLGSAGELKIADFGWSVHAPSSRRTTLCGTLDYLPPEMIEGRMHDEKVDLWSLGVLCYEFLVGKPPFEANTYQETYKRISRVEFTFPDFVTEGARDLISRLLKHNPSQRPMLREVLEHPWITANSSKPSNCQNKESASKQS

[24] = target: Tyrosine-protein kinase Lyn (Homo sapiens, UniProt P07948); assay: Inhibition of N-terminal his6-tagged recombinant full-length human Lyn expressed in Sf21 cells assessed as residual activity at 0.1 uM relative to control
Sequence of Tyrosine-protein kinase Lyn (P07948 2-512 limits assumed): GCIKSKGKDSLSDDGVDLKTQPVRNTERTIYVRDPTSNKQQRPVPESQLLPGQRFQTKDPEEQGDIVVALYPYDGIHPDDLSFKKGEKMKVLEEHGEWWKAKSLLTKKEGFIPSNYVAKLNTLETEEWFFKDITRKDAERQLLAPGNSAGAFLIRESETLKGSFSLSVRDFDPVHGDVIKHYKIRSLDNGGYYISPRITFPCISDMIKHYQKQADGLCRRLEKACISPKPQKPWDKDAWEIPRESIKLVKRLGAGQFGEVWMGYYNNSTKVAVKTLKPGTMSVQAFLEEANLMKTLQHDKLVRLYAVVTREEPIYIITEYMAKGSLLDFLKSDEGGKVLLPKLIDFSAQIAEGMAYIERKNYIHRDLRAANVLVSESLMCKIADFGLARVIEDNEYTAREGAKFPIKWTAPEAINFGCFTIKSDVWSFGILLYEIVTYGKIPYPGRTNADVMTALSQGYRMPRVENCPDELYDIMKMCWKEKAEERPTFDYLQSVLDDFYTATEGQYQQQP

[25] = system: A2780; assay: In vivo inhibition of PLK1 in human A2780 cells xenografted in nu/nu mouse assessed as increased TCTP phosphorylation on Ser46 at 60 mg/kg, po administered for 6 to 12 hrs hrs by Western blotting analysis; assay type: functional, organism-based; conditions: time lower 6.0 hrs, time upper […]
[26] = target: Serine/threonine-protein kinase SIK1 (Homo sapiens) (UniProt P57059); assay: Inhibition of N-terminal 6His-tagged recombinant human SIK (1 to 281 residues) expressed in baculovirus infected Sf21 cells assessed as residual activity at 1 uM relative to control
Sequence of Serine/threonine-protein kinase SIK1 (Homo sapiens) (P57059 whole entry, the tested form may be a part): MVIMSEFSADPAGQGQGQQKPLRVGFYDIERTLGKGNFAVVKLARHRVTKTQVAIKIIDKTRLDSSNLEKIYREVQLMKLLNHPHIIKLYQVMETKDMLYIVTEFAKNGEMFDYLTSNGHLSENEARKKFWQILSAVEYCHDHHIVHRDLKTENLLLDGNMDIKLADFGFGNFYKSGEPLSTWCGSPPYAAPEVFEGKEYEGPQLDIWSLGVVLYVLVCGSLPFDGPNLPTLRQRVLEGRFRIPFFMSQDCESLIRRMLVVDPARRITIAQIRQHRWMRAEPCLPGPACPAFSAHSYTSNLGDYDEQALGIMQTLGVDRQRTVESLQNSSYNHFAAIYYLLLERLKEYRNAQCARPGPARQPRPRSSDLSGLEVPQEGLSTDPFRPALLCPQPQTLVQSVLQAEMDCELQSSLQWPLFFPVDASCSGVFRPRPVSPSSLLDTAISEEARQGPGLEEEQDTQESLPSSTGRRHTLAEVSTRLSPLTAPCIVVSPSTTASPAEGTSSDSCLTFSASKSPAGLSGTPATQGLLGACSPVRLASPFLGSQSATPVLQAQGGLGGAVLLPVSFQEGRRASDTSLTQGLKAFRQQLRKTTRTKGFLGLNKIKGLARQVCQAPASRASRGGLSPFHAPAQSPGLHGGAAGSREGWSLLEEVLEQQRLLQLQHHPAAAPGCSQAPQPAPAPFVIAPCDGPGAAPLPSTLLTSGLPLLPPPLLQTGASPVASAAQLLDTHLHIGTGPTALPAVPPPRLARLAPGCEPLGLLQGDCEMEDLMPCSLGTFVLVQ

[27] = target: Mitogen-activated protein kinase 13 (Homo sapiens) (UniProt O15264); assay: Inhibition of recombinant GST-tagged fusion protein fused to full length human SAPK4 expressed in E. coli assessed as residual activity at 0.1 uM relative to control
[28] = system: HCT-116; assay: Antiproliferative activity against human HCT-116 cells assessed as inhibition of cell growth incubated for 72 hrs by cell-titer glo assay; assay type: functional, cell-based; conditions: HCT-116, 72 h; method in brief: as §2
[29] = Antiproliferative activity against human TF-1a cells assessed as inhibition of cell growth incubated for 72 hrs by cell-titer glo assay; assay type: functional, cell-based
[30] = Antiproliferative activity against human M-07e cells assessed as inhibition of cell growth incubated for 72 hrs by cell-titer glo assay; assay type: functional, cell-based; method in brief: as §2
[31] = target: Tyrosine-protein kinase HCK (Homo sapiens) (UniProt P08631); assay: Inhibition of N-terminal 6His-tagged recombinant human Hck (230 to 497 residues) expressed in baculovirus infected Sf21 cells assessed as residual activity at 1 uM relative to control
[32] = system: LN-229; assay: Antiproliferative activity against human LN-229 cells assessed as inhibition of cell growth incubated for 72 hrs by cell-titer glo assay; assay type: functional, cell-based; conditions: LN-229, 72 h; method in brief: as §2

## CN1CCN(c2ccc(OC(F)(F)F)c(Nc3ncc4c(n3)-c3c(c(C(N)=O)nn3CCO)CC4)c2)CC1 [ONVANSERTIB]
[1]
  Activity: 67%
[2]
  Cmax: 4.2 µM
[3]
  Activity: 76%
[4]
  Activity: 113%
[5]
  IC50: 629 nM
[6]
  IC50: 42 nM
[7]
  IC50: 93 nM
[8]
  IC50: 50 nM
[9]
  IC50: 32 nM
[10]
  IC50: > 10000 nM
[11]
  Cmax: 3 µM
[12]
  IC50: 43 nM
[13]
  Activity: Dose-Dependent Effect
[14]
  IC50: > 10000 nM
[15]
  Activity: 88%
[16]
  Activity: 85%
[17]
  IC50: 117 nM
[18]
  Activity: 73%
[19]
  Activity: Active
[20]
  Activity: Toxic
[21]
  IC50: 65 nM
[22]
  clearance: 43.8 mL/min/kg
[23]
  Activity: 113%
[24]
  Activity: 156%
[25]
  inhibition: inactive
[26]
  Activity: 93%
[27]
  Activity: 113%
[28]
  IC50: 86 nM
[29]
  IC50: 1780 nM
[30]
  IC50: 66 nM
[31]
  Activity: 118%
[32]
  IC50: 62 nM
